What was measured:
Type in all cases: cell-based
[1] = biological target: T1, Aryl hydrocarbon receptor (Homo sapiens, UniProt P35869); experiment: Agonist activity at AhR (unknown origin) expressed in mouse H1L1.1c2 cells at 1 to 100 uM after 8 to 10 hrs by luciferase reporter gene assay
T1 sequence (P35869 whole entry): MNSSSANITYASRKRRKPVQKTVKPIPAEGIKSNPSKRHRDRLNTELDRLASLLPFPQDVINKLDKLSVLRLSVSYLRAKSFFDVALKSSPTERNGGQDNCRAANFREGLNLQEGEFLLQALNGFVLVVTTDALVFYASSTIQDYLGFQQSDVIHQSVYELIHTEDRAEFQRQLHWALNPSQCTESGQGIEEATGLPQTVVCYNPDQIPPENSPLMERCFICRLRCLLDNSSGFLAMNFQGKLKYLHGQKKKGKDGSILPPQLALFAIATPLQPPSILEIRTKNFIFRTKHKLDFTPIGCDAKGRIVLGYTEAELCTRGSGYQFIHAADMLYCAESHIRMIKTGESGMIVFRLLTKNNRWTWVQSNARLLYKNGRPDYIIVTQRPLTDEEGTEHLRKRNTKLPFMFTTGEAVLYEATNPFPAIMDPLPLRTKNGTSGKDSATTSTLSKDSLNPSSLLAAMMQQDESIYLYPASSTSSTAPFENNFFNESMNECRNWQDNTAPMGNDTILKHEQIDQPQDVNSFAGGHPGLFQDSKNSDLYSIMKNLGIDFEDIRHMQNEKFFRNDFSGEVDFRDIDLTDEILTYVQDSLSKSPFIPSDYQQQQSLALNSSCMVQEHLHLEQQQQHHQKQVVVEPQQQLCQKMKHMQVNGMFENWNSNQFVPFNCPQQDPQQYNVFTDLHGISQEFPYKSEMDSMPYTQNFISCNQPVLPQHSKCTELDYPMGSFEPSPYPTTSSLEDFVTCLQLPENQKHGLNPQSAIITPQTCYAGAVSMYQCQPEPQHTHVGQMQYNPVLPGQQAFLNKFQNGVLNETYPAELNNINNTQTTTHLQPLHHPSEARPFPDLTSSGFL
Procedure, shortened: (§1)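 AhR luciferase reporter cells were grown and treated with compounds at three concentrations (1, 10 and 100 μM). The reference ligand FICZ was run at 1 μM. The read-out was luciferase activity. Data are given as mean ± SD, with significance at P < 0.05, < 0.01 and < 0.001.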

[2] = biological target: T1, Aryl hydrocarbon receptor; experiment: Antagonist activity at AhR (unknown origin) expressed in mouse H1L1.1c2 cells assessed as inhibition of FICZ-induced AhR activation at 1 to 100 uM after 8 to 10 hrs by luciferase reporter gene assay
[3] = biological target: T1, Aryl hydrocarbon receptor; experiment: Agonist activity at AhR (unknown origin) expressed in mouse H1L1.1c2 cells after 8 to 10 hrs by luciferase reporter gene assay; procedure, shortened: as §1
[4] = biological target: T1, Aryl hydrocarbon receptor; experiment: Agonist activity at AhR (unknown origin) expressed in mouse H1L1.1c2 cells at 100 uM after 8 to 10 hrs by luciferase reporter gene assay

| SMILES | Activity [1] | inhibition (INH) [2] | Activity [3] | Activity [4] |
| --- | --- | --- | --- | --- |
| CCCOc1ccc2ccc(=O)oc2c1 [7-PROPOXYCOUMARIN] | Not Active | Active | – | – |
| COc1cc(/C=C/C(=O)O)ccc1OCC=C(C)C [BOROPINIC ACID] | – | Not Active | Dose-dependent effect | – |
| CC(C)(C)COc1ccc2ccc(=O)oc2c1 | – | Not Active | – | Active |
| C=CCOc1ccc2ccc(=O)oc2c1 [7-ALLYLOXYCOUMARIN] | Not Active | Not Active | – | – |
| C/C=C/COc1ccc2ccc(=O)oc2c1 [(E)-7-(2-BUTENYLOXY)COUMARIN] | – | Not Active | – | Active |
| CC(C)=CCOc1ccc2ccc(=O)oc2c1 [7-PRENYLOXYCOUMARIN] | – | Not Active | Dose-dependent effect | – |
| CC(C)CCOc1ccc2ccc(=O)oc2c1 | Not Active | Not Active | – | – |
| COc1ccc2ccc(=O)oc2c1 [HERNIARIN] | Not Active | Not Active | – | – |
| CCOc1ccc2ccc(=O)oc2c1 [ETHOXYCOUMARIN] | Not Active | Not Active | – | – |

Other lines, results leading:

| Activity [1] | inhibition (INH) [2] | Activity [3] | Activity [4] | SMILES |
| --- | --- | --- | --- | --- |
| – | Not Active | – | Active | CCC#CCOc1ccc2ccc(=O)oc2c1 [7-(2-PENTYNYLOXY)COUMARIN] |
| Not Active | Not Active | – | – | O=c1ccc2ccc(O)cc2o1 [UMBELLIFERONE] |
| Not Active | Not Active | – | – | COc1cc(/C=C/C(=O)O)ccc1OC/C=C(\C)CCC=C(C)C |
| Not Active | Not Active | – | – | CC(C)=CCC/C(C)=C/COc1ccc2ccc(=O)oc2c1 |

— ChEMBL document CHEMBL4190192, “Interaction of 7-Alkoxycoumarins with the Aryl Hydrocarbon Receptor” (J Nat Prod, 2017)
